# Only some compounds are listed: those with a hit (about 3.8% of all), similar ones and a draw of the others.
# hERG rescue = shields human hERG channel from block by proarrhythmic agents. AID 1511. CHO-hERG, FluxOR thallium flux, dofetilide IC70 present. actives 0.51% (n = 310,000). activation (rescue from dofetilide block), less the hit threshold, % at 10 µM;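 active means activation above the mean of controls blocked by dofetilide plus 5 SD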;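 further: thallium influx through hERG after potassium depolarization seen as dye fluorescence rise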
# KCNQ1 inh = blocks the human KCNQ1 potassium channel. P51787. CHO-K1 KCNQ1, FluxOR thallium flux fluorescence; stronger effect = higher value. B-score at 10 µM. actives 1.3% (n = 310,000). AID 2642;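 active means compounds whose thallium flux B-score, printed positive for inhibition, exceeds three library SD while starting fluorescence stays within three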;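 further: channel opened by potassium depolarization with thallium stimulus after 20 min compound exposure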
# KCNK3 inh = human KCNK3 channel inhibition, primary screen. actives 0.84% (n = 340,000). B-score at 10 µM. CHO-KCNK3 thallium flux, FluxOR fluorescence; stronger effect = lower value;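 active means B-score under library mean minus 4 SD, starting fluorescence ratio at most library mean plus 5 SD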;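 further: more negative B-score means stronger inhibition of thallium flux through KCNK3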
# KCNK9 inh = human KCNK9 channel inhibition | actives 1.2% (n = 310,000) | B-score at 10 µM | HEK293 KCNK9, FluxOR thallium flux fluorescence; stronger effect = lower value;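 active means ratio B-score over 3 SD below the library mean, with starting fluorescence within 5 SD of its mean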;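 further: negative B-score means less thallium flux so channel inhibition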
# KCNQ1 act = human KCNQ1 channel potentiation or activation; P51787; actives 0.35% (n = 310,000); AID 2648; CHO-K1 KCNQ1, thallium flux FluxOR fluorescence; stronger effect = higher value; B-score at 10 µM;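 active means fluorescence ratio B-score, a plate-corrected score, at least three library SD, with initial intensity B-score within 5 SD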
#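 Medium – assay buffer, equal DMSO in all wells · Material – CHO-K1 cell line with stable KCNQ1 potassium channel expression · Signal – kinetic FluxOR thallium fluorescence, 10-s 1-Hz baseline, 110-s post-stimulus read · Compound – single concentration per compound, DMSO matched to controls · Schedule – 37 °C overnight plating, 90-min dark dye load, 20-min compound pretreatment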
# Kir21 block = blocks the mouse Kir2.1 inward-rectifier potassium channel; P35561; HEK293-Kir2.1, FluxOR thallium flux fluorescence; stronger effect = lower value; B-score at 10 µM; actives 0.85% (n = 310,000); AID 1672;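 active means fluorescence ratio B-score at or below minus 3 SD of library scores, with starting-brightness B-score within 2 SD, cut at about -4.2 in these data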;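 further: channel flux triggered by added potassium and thallium sulfate stimulus; B-score of peak minus minimum fluorescence over baseline after thallium stimulus; more negative B-score means stronger Kir2.1 block with less thallium influx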
# KCNK9 block conf = human KCNK9 inhibitor confirmation | AID 492992 | actives 43% (n = 4,900) | HEK293 KCNK9 cells, FluxOR thallium flux fluorescence | inhibition, % at 10 µM | shares compounds with KCNK9 inh;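 active means thallium signal inhibited by more than 5 SD of the compound-free buffer control wells, on both duplicate plates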;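 further: 0% = assay buffer control wells without compound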
# Kir2-1 spec = selectivity of KCNK9 modulators against mouse Kir2.1 | shares compounds with KCNK9 inh | Kir2.1 cells, FluxOR thallium flux fluorescence | inhibition, % at 10 µM | actives 4% (n = 4,900) | AID 492993;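 active means thallium signal drop more than 5 SD beyond the mean of the no-compound control wells, seen in both duplicate plates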;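 further: signal is fluorescence rise after thallium addition divided by baseline fluorescence; plate controls were assay buffer only for no effect and full block by chlorpromazine control for full effect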
# HEK293 Tl ctr = second counter-screen for KCNK9 modulators: effect in non-induced cells; shares compounds with KCNK9 inh; inhibition, % at 10 µM; actives 40% (n = 4,900); non-induced KCNK9-HEK293, FluxOR thallium flux;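 active means thallium signal drop beyond 5 SD of the untreated control mean, on both duplicate plates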;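 further: plate controls were buffer only IC0 wells for no effect and SID17386958 at its maximal inhibitory level for full effect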
# * hit, by the source's call; i = inactive; x = no result shown.
SMILES,hERG rescue,KCNQ1 inh,KCNK3 inh,KCNK9 inh,KCNQ1 act,Kir21 block,KCNK9 block conf,Kir2-1 spec,HEK293 Tl ctr
CC(C)Cc1cc(C(=O)Nc2ccc(F)cc2F)no1,-11,i,i,i,i,-0.66,x,x,x
CC(C)C(=O)Nc1cccc(COc2ccc(CN(CCc3ccccc3)C(=O)OC(C)(C)C)cc2)c1,x,x,i,x,x,x,x,x,x
CCCCOC(=O)c1ccc(NC(=O)c2ccccc2OC)cc1,-9,i,i,-9.2*,i,-0.67,74%*,i,32%*
COc1cc(-c2nc3ccccn3c2/N=C/c2cc(OC)c(OC)c(OC)c2)ccc1O,-7,i,i,i,i,-0.03,x,x,x
COc1ccc(NC(=O)C2Cc3ccccc3CN2C(=O)c2ccccc2)cn1 (stereo unspecified),-13,i,i,i,i,-1.9,x,x,x
COCC(C)NC(=O)c1cc(-c2ccccc2OC)on1 (stereo unspecified),-11,i,i,i,i,-0.12,x,x,x
O=C1OC(=O)c2cc([N+](=O)[O-])ccc21,x,x,i,x,x,x,x,x,x
Cc1cccc(Nc2nnc(-c3ccc(N4CCOCC4)c([N+](=O)[O-])c3)c3ccccc23)c1,-8,i,i,i,i,0.03,i,i,i
COc1cccc(/C=N/NC(=O)C(=O)N2CCCCCC2)c1O,-10,i,i,i,i,0.45,x,x,x
Cc1c(C(=O)Nc2ccc3c(c2)OCO3)oc2ccccc12,-12,i,i,-15*,i,0.84,62%*,i,33%*
CCOC(=O)Cn1nnnc1CN(Cc1ccccc1)Cc1cc2cc(CC)ccc2[nH]c1=O,-8,i,i,i,i,0.59,x,x,x
CCc1cccc(C)c1N(C(=O)Cn1c(COC)nc2ccccc21)C(C)COC (stereo unspecified),-10,i,i,-10*,i,2.7,40%*,i,25%*
O=C(NNC(=O)c1cc2ccccc2cc1O)NC1CCCCC1,-8,i,i,i,i,0.01,x,x,x
O=C(CCSCc1ccccc1F)NCc1cccs1,-2,i,i,i,i,0.3,x,x,x
CCOC(=O)C1CCN(C(=O)c2oc3ccc(S(=O)(=O)N4CC(C)CC(C)C4)cc3c2C)CC1 (stereo unspecified),-6,i,i,i,i,0.41,i,i,i
COc1ccc(OC)c(C(=O)NC(CC(N)=O)c2ccc(N3CCC(Cc4ccccc4)CC3)c([N+](=O)[O-])c2)c1 (stereo unspecified),-16,i,i,-11*,i,-1.8,55%*,i,i
Cc1ccc(NS(=O)(=O)c2cc(Br)cnc2N)c(Cl)c1,-4,i,i,i,i,-2.1,x,x,x
Cc1cccc(NC(=O)CSCC(=O)N(C)Cc2c(F)cccc2Cl)c1,-12,i,i,i,i,-2.4,i,i,i
CCC(c1nnnn1Cc1ccccc1)N(Cc1ccco1)Cc1cc2cc(OC)ccc2[nH]c1=O (stereo unspecified),-11,i,i,i,i,-0.43,x,x,x
Cc1csc(N/N=C/c2ccccn2)n1,-8,i,i,i,i,-1.1,x,x,x
CCOc1nc(Nc2ccc(F)cc2)nc(N2CCN(c3ccc(OC)cc3)CC2)n1,-9,i,i,i,i,-0.29,x,x,x
Cc1sc2nc(SCC(=O)Nc3c(C)n(C)n(-c4ccccc4)c3=O)n(C)c(=O)c2c1C,-17,i,i,i,i,0.33,x,x,x
O=C(O)c1cccc(N2C(=O)C3C4C=CC(C4=C(c4ccccc4)c4ccccc4)C3C2=O)c1 (stereo unspecified),-11,i,i,i,i,1.4,i,i,i
CC1CCCCC12NC(=O)N(CC(=O)NCCc1c[nH]c3ccccc13)C2=O (stereo unspecified),x,x,i,x,x,x,x,x,x
O=C(CNC(=O)N1CC(=O)Nc2ccccc21)NCCc1c[nH]c2ccccc12,-6,i,i,i,i,0.61,x,x,x
SMILES,hERG rescue,KCNQ1 inh,KCNK3 inh,KCNK9 inh,KCNQ1 act,Kir21 block,KCNK9 block conf,Kir2-1 spec,HEK293 Tl ctr
CCN(CC)S(=O)(=O)c1ccc2c(c1)nc(SC(C)C(=O)NCC1CCCO1)n2CC (stereo unspecified),-11,i,i,i,i,0.39,i,i,i
O=C(CN1C(=O)S/C(=C\c2cc(Cl)c(O)c(Cl)c2)C1=O)Nc1ccccc1,12*,i,i,i,i,-1.4,i,i,i
CC1=CC(C)(C)N(C(=O)c2ccccc2)c2ccc(C)cc21,-11,i,i,i,i,0.72,x,x,x
C/C(=N\NC(=O)C1CCCN(S(=O)(=O)c2ccccc2)C1)c1cccnc1 (stereo unspecified),-10,i,i,i,i,-0.76,x,x,x
O=C(Nc1ccc(O)cc1C(=O)O)c1ccc(NC(=O)c2ccco2)cc1,x,x,i,x,x,x,x,x,x
CCCCCCCn1c2c(c(=N)c3ccccc31)CCC2,-31,i,-11*,-10*,i,-6.7*,47%*,77%*,i
O=C1/C(=C\c2cccc(O)c2O)SC(=S)N1Cc1ccccc1,0,i,i,i,i,0.02,x,x,x
CCn1c(SCC(=O)N2CCCc3ccccc32)nnc1-c1ccco1,-2,i,i,i,i,-0.01,x,x,x
COc1ccccc1CN1C(=O)C(=O)N(Cc2cccc(C)c2)C1=O,-6,i,i,i,i,0.03,x,x,x
CCN1CC2=C(OC(N)=C(C#N)C2c2cccs2)/C(=C/c2cccs2)C1 (stereo unspecified),-15,i,i,-8.9*,i,1.2,35%*,i,31%*
O=C(O)CCCn1cc(NC(=O)c2cc(F)c(F)cc2Cl)cn1,-10,i,i,i,i,1.8,x,x,x
c1ccc(-c2nc(NCc3ccco3)c3oc4ccccc4c3n2)cc1,-18,i,i,-8.7*,i,-0.22,38%*,i,35%*
O=C(C/C=N/OCc1ccc(F)cc1Cl)c1cnc(-c2ccccc2)s1,-7,i,i,i,i,-0.43,i,i,i

# Assay outcomes: PubChem BioAssay, Johns Hopkins Ion Channel Center
